Here are results for three compounds from ChEMBL document CHEMBL1135714, “New neplanocin analogues. 12. Alternative synthesis and antimalarial effect of (6'R)-6'-C-methylneplanocin A, a potent AdoHcy hydrolase inhibitor” (J Med Chem, 2002).

Experiment [1] is described as follows: The compound was tested for survival of the ICR mice (infected with Plasmodium berghei) as a symptom indicative of toxicity on day 4, at a dose of 0.5 mg/kg/day. The experiment is classed as functional, Mus musculus. In short, it runs like this:
(§1)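 P. berghei (NK 65 strain)-infected ICR mice, groups of five; compound in DMSO given intraperitoneally once daily for four consecutive days starting day 0; five infected DMSO-dosed mice as controls; survival counted on day 4 as toxicity indicator; Giemsa-stained tail blood smears, 1 × 10⁴ erythrocytes per film, for parasitemia.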

A short description of experiment [2]: The compound was tested for survival of the ICR mice (infected with Plasmodium berghei) as a symptom indicative of toxicity on day 4, at a dose of 10 mg/kg/day. In kind it is functional, Mus musculus. The procedure, abridged:
as §1

The test system of another experiment is Vero. As to the kind of experiment: The compound was tested for cytotoxicity against monkey kidney cell line ( Vero ). The experiment is classed as functional, cell-based. The following applies: Chlorocebus sabaeus.
A short description of experiment [3]: The compound was tested for survival of the ICR mice (infected with Plasmodium berghei) as a symptom indicative of toxicity on day 4, at a dose of 2 mg/kg/day. In kind it is functional, Mus musculus. In short, it runs like this:
as §1

In experiment [4] the test system is Plasmodium berghei. As to the kind of experiment: Parasitaemia (%) in tail blood smears of Plasmodium berghei infected ICR mice (Mus musculus) at 1.0 mg/kg/day after 4 days. The experiment is classed as functional. The procedure, abridged:
(§2)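 P. berghei NK 65-infected ICR mice, five per group. Compounds in DMSO were given intraperitoneally once daily for four consecutive days from day 0, at 0.1–20 mg/kg/day. Five infected DMSO-dosed mice served as controls. On day 4, Giemsa-stained tail-blood thin films were read by microscopy, with 1 × 10⁴ erythrocytes counted per film, to give % parasitemia.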

For experiment [5], the system named is Plasmodium berghei. As to the kind of experiment: Parasitaemia (%) in tail blood smears from Plasmodium berghei infected ICR mice (Mus musculus) at 0.5-mg/kg/day for 4 days. In kind it is functional. In short, it runs like this: as §2
The subject of experiment [6] is Plasmodium berghei. Nature of the experiment: Parasitaemia (%) in tail blood smears from Plasmodium berghei infected ICR mice (Mus musculus) at 0.1-mg/kg/day for 4 days. The experiment is classed as functional. In short, it runs like this: as §2
Experiment [7] deals with KATO III stomach cancer cell line. As to the kind of experiment: The compound was tested for cytotoxicity against the growth of human gastric carcinoma cell line ( KATO III ). The experiment is classed as functional, cell-based.
The subject of experiment [8] is Plasmodium berghei. Nature of the experiment: Parasitaemia (%) in tail blood smears from Plasmodium berghei infected ICR mice (Mus musculus) after 4 days. The experiment is classed as functional. In short, it runs like this:
as §2

The nature of experiment [9]: The compound was tested for survival of the ICR mice (infected with Plasmodium berghei) as a symptom indicative of toxicity on day 4, at a dose of 5 mg/kg/day. In kind it is functional, Mus musculus. In short, it runs like this:
as §1

For experiment [10], the system named is Plasmodium berghei. As to the kind of experiment: Parasitaemia (%) in tail blood smears of Plasmodium berghei infected ICR mice (Mus musculus) at 5 mg/kg/day after 4 days. In kind it is functional. The procedure, abridged: as §2
Experiment [11] in a line: The compound was tested for survival of the ICR mice (infected with Plasmodium berghei) as a symptom indicative of toxicity on day 4, at a dose of 1.0 mg/kg/day. The experiment is classed as functional, Mus musculus. The procedure, abridged:
as §1

A short description of experiment [12]: The compound was tested for survival of the ICR mice (infected with Plasmodium berghei) as a symptom indicative of toxicity on day 4, at a dose of 20 mg/kg/day. The experiment is classed as functional, Mus musculus. In short, it runs like this:
as §1

The test system of experiment [13] is Plasmodium berghei. As to the kind of experiment: Parasitaemia (%) in tail blood smears of Plasmodium berghei infected ICR mice (Mus musculus) at 10 mg/kg/day after 4 days. In kind it is functional. In short, it runs like this:
as §2

Experiment [14] is described as follows: The compound was tested for the dose required to cause 50% suppression of Plasmodium berghei growth in mice. The experiment is classed as functional, Mus musculus. The procedure, abridged:
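Four-day suppressive test in ICR mice infected with P. berghei NK 65, five per group. DMSO solutions were injected intraperitoneally daily on days 0–3 at 0.1–20 mg/kg/day, against infected DMSO-dosed controls. Day-4 parasitemia came from Giemsa-stained tail-blood smears, 1 × 10⁴ erythrocytes per film. EC50 is the dose giving 50% suppression of parasite growth.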

Experiment [15] can be described thus: The compound was tested for survival of the ICR mice (infected with Plasmodium berghei) as a symptom indicative of toxicity on day 4, at a dose of 0.1 mg/kg/day. In kind it is functional, Mus musculus. The procedure, abridged:
as §1

The subject of another experiment is Plasmodium falciparum. Nature of the experiment: In vitro antimalarial activity against Plasmodium falciparum.
Experiment [16] relates to Plasmodium berghei. Nature of the experiment: Parasitaemia (%) in tail blood smears of Plasmodium berghei infected ICR mice (Mus musculus) at 2 mg/kg/day after 4 days. In kind it is functional. The procedure, abridged:
as §2

Experiment [17] relates to Plasmodium berghei. Nature of the experiment: Parasitaemia (%) in tail blood smears from Plasmodium berghei infected ICR mice (Mus musculus) at 0.1 mg/kg/day for 4 days. In kind it is functional. In short, it runs like this:
as §2

Experiment [18] deals with Plasmodium berghei. Nature of the experiment: Parasitaemia (%) in tail blood smears of Plasmodium berghei infected ICR mice (Mus musculus) at 0.5 mg/kg/day after 4 days. In kind it is functional. The procedure, abridged:
as §2

In experiment [19] the test system is Plasmodium berghei. As to the kind of experiment: Parasitaemia (%) in tail blood smears of Plasmodium berghei infected ICR mice (Mus musculus) at 20 mg/kg/day after 4 days. In kind it is functional. In short, it runs like this:
as §2

Experiment [20] deals with Plasmodium berghei. As to the kind of experiment: Percent parasitaemia in tail blood smears from Plasmodium berghei infected ICR mice (Mus musculus) at 0.5-mg/kg/day after 4 days. The experiment is classed as functional. The procedure, abridged:
as §2

A short description of experiment [21]: The compound was tested for survival of the ICR mice (infected with Plasmodium berghei) as a symptom indicative of toxicity on day 4, at different doses 20 mg/kg/day. In kind it is functional, Mus musculus. The procedure, abridged: as §1

`C[C@@H](O)C1=C[C@@H](n2cnc3c(N)ncnc32)[C@H](O)[C@@H]1O`: the Survival in [1] is listed as 5; in experiment [2], 5; in experiment [3], 5; in experiment [9] it was 5; in experiment [11], 5; in experiment [12], 2. The Survival in experiment [15] is on record as 5. The IC50 was more than 1800 µM in the experiment on Vero, 1.1 µM in experiment [7] and 0.1 µM in the experiment with Plasmodium falciparum. In addition, the Parasitemia came out at 10% in the experiment with Plasmodium berghei [4]; 21% in the experiment with Plasmodium berghei [5]; 21% in the experiment on Plasmodium berghei [6]; 21% with Plasmodium berghei [8]; 2% in the experiment on Plasmodium berghei [10]; 2% in the experiment with Plasmodium berghei [13]. The compound further gave a Parasitemia in the experiment on Plasmodium berghei [16] of 5%. Besides, the EC50 in experiment [14] amounted to 1 mg/kg/day.
Regarding `CCN(CC)CCCC(C)Nc1ccnc2cc(Cl)ccc12` (stereo not given) [CHLOROQUINE], the Survival in experiment [1], in experiment [2], in experiment [3], in [9], in experiment [11] and in [12] was 5 each time. The Survival in experiment [15] stood at 5. Besides, the Parasitemia in the experiment with Plasmodium berghei [4] is listed as 18%; in the experiment with Plasmodium berghei [17] it was 21%; with Plasmodium berghei [8] it was 21%; with Plasmodium berghei [10], 3%; with Plasmodium berghei [18] it was 20%; in the experiment with Plasmodium berghei [13], 2%. Further, the Parasitemia with Plasmodium berghei [19] is 1%; in the experiment on Plasmodium berghei [16], 7%. In experiment [14], the EC50 was determined as 1.8 mg/kg/day.
With `Nc1ncnc2c1ncn2[C@@H]1C=C(CO)[C@@H](O)[C@H]1O` [NEOPLANOCIN A], the Survival in experiment [1] was determined as 5; in experiment [2], 0; in [3] it was 5; in experiment [21], 0; in experiment [9], 5; in experiment [11], 5. For the same compound, the Survival in experiment [15] is given as 5. Besides, the Parasitemia is recorded as 21% in the experiment with Plasmodium berghei [20]; 21% in the experiment with Plasmodium berghei [4]; 20% in the experiment on Plasmodium berghei [6]; 21% with Plasmodium berghei [8]; 12% with Plasmodium berghei [10]; 21% with Plasmodium berghei [16]. The figures for the IC50 (in experiment [7]; in the experiment with Plasmodium falciparum) were 0.22 µM and 0.2 µM, respectively. In [14], the EC50 is more than 5 mg/kg/day.
